Reference: ChEMBL document CHEMBL3414544, “PAINS in the assay: chemical mechanisms of assay interference and promiscuous enzymatic inhibition observed during a sulfhydryl-scavenging HTS” (J Med Chem, 2015)
Activity calls are given as the source filed them.

Columns and labels:
[1] = Fluorescence quenching in HTS buffer assessed as fluorescence signal reduction at 10 uM after 10 mins; format: physicochemical
[2] = Fluorescence quenching in HTS buffer with 20 uM 7-diethylamino-3-(4'-maleimidyl-phenyl)-4-methylcoumarin assessed as fluorescence signal reduction at 10 uM after 10 mins; format: physicochemical
[3] = target: T1, Histone acetyltransferase RTT109 (Saccharomyces cerevisiae (strain ATCC 204508 / S288c) (Baker's yeast), UniProt Q07794); assay: Inhibition of Vps75-stimulated recombinant Saccharomyces cerevisiae histone acetyltransferase Rtt109 using Asf1-dH3-H4 as substrate assessed as coenzyme A production after 45 mins by CPM based HTS assay
T1 sequence (Q07794 whole entry): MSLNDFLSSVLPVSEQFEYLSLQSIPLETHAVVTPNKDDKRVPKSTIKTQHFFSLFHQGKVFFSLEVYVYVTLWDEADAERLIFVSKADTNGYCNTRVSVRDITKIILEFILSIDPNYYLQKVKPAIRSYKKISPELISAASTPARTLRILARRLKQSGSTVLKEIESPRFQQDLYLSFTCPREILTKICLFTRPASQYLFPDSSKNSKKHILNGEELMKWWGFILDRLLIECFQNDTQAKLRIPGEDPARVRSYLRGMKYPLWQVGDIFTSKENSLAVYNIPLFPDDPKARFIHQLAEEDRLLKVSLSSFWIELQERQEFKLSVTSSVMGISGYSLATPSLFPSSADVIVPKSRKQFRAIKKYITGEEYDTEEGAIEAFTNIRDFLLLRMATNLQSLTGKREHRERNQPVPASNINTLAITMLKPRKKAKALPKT
In short: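 Recombinant Rtt109–Vps75 at 50 nM, with Asf1–dH3–H4 as substrate and acetyl-CoA as acetyl donor. Buffer contained freshly prepared 0.01% Triton X-100. The CoA product was detected by fluorescence of its CPM adduct. Plates had Z′ ≥0.5. IC50 came from a four-parameter variable-slope fit.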

[4] = Fluorescence quenching in HTS buffer with […] CoA assessed as fluorescence signal reduction at 10 uM after 10 mins; format: physicochemical
[5] = Fluorescence quenching assessed as fluorescence signal reduction at 10 uM after 10 mins; format: physicochemical
In short: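 CPM (20 μM final) and CoA (5 μM final) reacted to completion in assay buffer (stable plateau, usually ~5 min); adduct solution added to wells preplated with compound; shaken 5 min, equilibrated 5 min at room temperature; fluorescence intensity read as percent signal reduction versus DMSO controls. Flagged as quencher at >20% signal reduction at 10 μM final compound.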

[6] = target: T2, Histone acetyltransferase RTT109 (Saccharomyces cerevisiae (strain ATCC 204508 / S288c) (Baker's yeast)) (UniProt Q07794); assay: Inhibition of Vps75-stimulated recombinant Saccharomyces cerevisiae histone acetyltransferase Rtt109 assessed as H3K27 acetylated product at […] after 45 mins by Slot bolt inhibiton assay
T2 sequence (whole entry): T1 sequence (Q07794 whole entry)

[7] = target: T2, Histone acetyltransferase RTT109 (Saccharomyces cerevisiae (strain ATCC 204508 / S288c) (Baker's yeast)); assay: Inhibition of Vps75-stimulated recombinant Saccharomyces cerevisiae histone acetyltransferase Rtt109 assessed as H3K56 acetylated product at […] after 45 mins by Slot bolt inhibiton assay

| IC50 [3] | Compound | Activity [1] | Activity [2] | IC50 ([3]; read-out: IC50) [µM] | Activity [4] | Activity [5] | Activity [6] | Activity [7] |
| --- | --- | --- | --- | --- | --- | --- | --- | --- |
|  | [Cl-].c1ccc(C[n+]2sc(Nc3ccccc3)nc2-c2ccccc2)cc1 | Not Active | Not Active | 3.1 | Not Active | Not Active |  |  |
|  | O=C1CC(Sc2nncn2-c2ccccc2)C(=O)N1c1cc(Cl)cc(Cl)c1 (configuration not stated) | Not Active | Not Active | 16 | Not Active | Not Active | Active | Active |
|  | O=[N+]([O-])c1c(SCc2ccccc2)cc(Cl)c2nonc12 | Not Active | Not Active | 1.7 | Not Active | Not Active | Active | Active |
|  | COc1ccc(Cc2nnc(SC3=CS(=O)(=O)c4ccccc43)o2)cc1 | Not Active | Not Active | 7.1 | Not Active | Not Active | Active | Active |
|  | CN(CCO)c1cc(Sc2nnc(-c3ccccc3)o2)c2nonc2c1[N+](=O)[O-] | Not Active | Not Active | 5.3 | Not Active | Not Active | Active | Active |
|  | O=C1C=CC(=O)N1c1ccccc1 | Not Active | Not Active | 7.6 | Not Active | Not Active | Active | Active |
|  | Cc1ccc(Sc2cc(NS(=O)(=O)c3ccc(Cl)cc3)c3ccccc3c2O)cc1 | Not Active | Not Active | 2.9 | Not Active | Not Active | inactive | Active |
|  | Cn1c(CN2CCOCC2)nnc1Sc1ccc([N+](=O)[O-])c2nonc12 | Not Active | Not Active | 1.8 | Not Active | Not Active | Active | Active |
|  | COc1ccc(Nc2nc(-c3ccc(OC)cc3)[n+](CS(=O)(=O)c3ccc(C)cc3)s2)cc1.O=S(=O)([O-])O | Not Active | Not Active | 2.7 | Not Active | Not Active | Active | Active |
|  | [O-][Cl+3]([O-])([O-])[O-].c1ccc(-c2nc(N(c3ccccc3)c3ccccc3)s[n+]2-c2ccccc2)cc1 | Not Active | Not Active | 3.5 | Not Active | Not Active | Active | Active |
|  | Cc1ccc(N2C(=O)C=CC2=O)cc1 | Not Active | Not Active | 6 | Not Active | Not Active | Active | Active |
|  | [Br-].c1ccc(C[n+]2sc(Nc3ccccc3)nc2-c2ccccc2)cc1 | Not Active | Not Active | 3.1 | Not Active | Not Active |  |  |
|  | O=[N+]([O-])c1ccc2nonc2c1Sc1nc2ccccc2[nH]1 | Not Active | Not Active | 3.4 | Not Active | Not Active | Active | Active |
|  | Cc1ccc(S(=O)(=O)Nc2cc(Sc3nnnn3-c3ccccc3)c(O)c3ccccc23)cc1 | Not Active | Not Active | 8.6 | Not Active | Not Active | Active | Active |
|  | O=C1C=CC(=O)N1c1cc(Cl)cc(Cl)c1 | Not Active | Not Active | 3.1 | Not Active | Not Active | Active | Active |
|  | Cc1ccc(N2C(=O)CC(Sc3nnc(-c4ccccc4O)o3)C2=O)cc1 (configuration not stated) | Not Active | Not Active | 50 | Not Active | Not Active | Active | Active |
|  | O=S(=O)(Nc1cc(Sc2cccc3cccnc23)c(O)c2ccccc12)c1ccccc1 | Not Active | Not Active | 2.4 | Not Active | Not Active | Active | Active |
| Not Active | CC(C)(C)c1ccc(S(=O)(=O)Nc2cc(SCC(=O)O)c(O)c3ccccc23)cc1 | Not Active | Active |  | Not Active | Not Active |  |  |
| Not Active | CC(C)c1ccc(S(=O)(=O)Nc2cc(SCCC(=O)O)c(O)c3ccccc23)cc1 | Not Active | Active |  | Not Active | Not Active |  |  |
|  | Cc1ccc(S(=O)(=O)C[n+]2sc(N(c3ccccc3)c3ccccc3)nc2-c2ccccc2)cc1.[Br-] | Not Active | Not Active | 42 | Not Active | Not Active |  |  |
|  | Cc1ccc(-c2nc(N(c3ccccc3)c3ccccc3)s[n+]2CS(=O)(=O)c2ccccc2)cc1.[O-][Cl+3]([O-])([O-])[O-] | Not Active | Not Active |  | Not Active | Not Active | inactive | inactive |
|  | CSc1nsc(SC2=CS(=O)(=O)c3ccccc32)n1 | Not Active | Not Active |  | Not Active | Not Active | Active | Active |
|  | Cc1ccc(S(=O)(=O)C[n+]2sc(N(c3ccccc3)c3ccccc3)nc2-c2ccccc2)cc1.[Cl-] | Not Active | Not Active | 26 | Not Active | Not Active |  |  |
|  | COc1cc(-c2nnc(SC3=CS(=O)(=O)c4ccccc43)o2)cc(OC)c1OC | Not Active | Not Active |  | Not Active | Not Active | Active | Active |
|  | O=C(O)c1ccc(S(=O)(=O)Nc2cc(Br)c(O)c3ccccc23)cc1 | Not Active | Not Active |  | Not Active | Not Active | Active | Active |
|  | Cn1c(Sc2ccc([N+](=O)[O-])c3nonc23)nnc1-c1ccccc1 | Not Active | Not Active |  | Not Active | Not Active | Active | Active |
|  | [O-][Cl+3]([O-])([O-])[O-].c1ccc(C[n+]2sc(N(c3ccccc3)c3ccccc3)nc2-c2ccccc2)cc1 | Not Active | Not Active |  | Not Active | Not Active | Active | Active |
|  | [Br-].c1ccc(Nc2nc(-c3ccccc3)[n+](-c3ccccc3)s2)cc1 | Not Active | Not Active |  | Not Active | Not Active | Active | Active |
| Not Active | O=C(O)CSc1cc(NS(=O)(=O)c2cccc([N+](=O)[O-])c2)c2ccccc2c1O | Not Active | Active |  | Not Active | Not Active |  |  |
